Data set [1] addresses T1, Peroxisome proliferator-activated receptor delta (Homo sapiens, UniProt Q03181).
T1 sequence (Q03181 whole entry): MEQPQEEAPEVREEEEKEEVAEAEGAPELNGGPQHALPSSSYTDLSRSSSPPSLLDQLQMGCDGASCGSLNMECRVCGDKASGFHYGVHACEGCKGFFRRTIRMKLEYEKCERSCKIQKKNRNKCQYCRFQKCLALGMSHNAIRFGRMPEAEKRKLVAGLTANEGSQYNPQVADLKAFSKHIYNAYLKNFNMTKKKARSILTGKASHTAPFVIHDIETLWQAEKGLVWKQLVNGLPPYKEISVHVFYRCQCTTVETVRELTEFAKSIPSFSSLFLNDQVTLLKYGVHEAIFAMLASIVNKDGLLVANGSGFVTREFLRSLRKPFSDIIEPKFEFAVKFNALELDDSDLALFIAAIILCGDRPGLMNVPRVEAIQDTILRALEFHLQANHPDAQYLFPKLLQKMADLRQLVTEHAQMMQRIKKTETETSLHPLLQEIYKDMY
Put plainly: Agonist activity at Gal4-fused human PPARdelta LBD transfected in HEK293T cells assessed as transcriptional activation incubated for 14 to 16 hrs by dual-Glo luciferase assay. The class given is cell-based. Put shortly:
(§1)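 HEK293T cells transiently transfected with pFR-Luc, pRL-SV40 and Gal4 fusion of human PPAR hinge region plus LBD. Compound added 5 h later in Opti-MEM with 0.1% DMSO, then left overnight (14−16 h). Dual-Glo firefly/Renilla luciferase read, giving RLU. Fold activation is taken against the DMSO control. Max relative activation is set against 1 μM GW7647 (α) or L165,041 (δ). EC50 from a four-parameter fit. Duplicates, ≥3 independent runs.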

In a further data set the test system is HEK-293T. Put plainly: Cytotoxicity against HEK293T cells assessed as reduction in cell viability at >= 6 uM. The class given is cell-based. To be noted: human.
The target in data set [2] is T2, Peroxisome proliferator-activated receptor alpha (Homo sapiens) (UniProt Q07869).
T2 sequence (whole entry): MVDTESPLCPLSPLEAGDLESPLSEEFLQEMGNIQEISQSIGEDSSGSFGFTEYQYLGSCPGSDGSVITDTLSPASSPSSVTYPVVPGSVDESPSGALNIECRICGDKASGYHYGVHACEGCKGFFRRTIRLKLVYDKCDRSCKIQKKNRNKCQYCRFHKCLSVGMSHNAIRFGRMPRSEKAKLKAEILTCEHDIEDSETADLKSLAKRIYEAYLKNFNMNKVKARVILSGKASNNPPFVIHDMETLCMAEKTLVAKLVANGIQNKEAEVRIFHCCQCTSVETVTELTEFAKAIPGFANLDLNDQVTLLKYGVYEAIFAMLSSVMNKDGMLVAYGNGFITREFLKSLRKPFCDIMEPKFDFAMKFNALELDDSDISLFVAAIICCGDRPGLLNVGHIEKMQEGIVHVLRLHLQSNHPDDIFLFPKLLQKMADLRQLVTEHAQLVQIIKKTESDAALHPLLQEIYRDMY
Nature of the data set: Agonist activity at Gal4-fused human PPARalpha LBD transfected in HEK293T cells assessed as maximal relative activation incubated for 14 to 16 hrs by dual-Glo luciferase assay relative to GW7647. The settings on record: time 14-16 hrs. The class given is cell-based. Put shortly:
as §1

Data set [3] deals with T3, Peroxisome proliferator-activated receptor gamma (Homo sapiens, UniProt P37231).
T3 sequence (P37231 whole entry): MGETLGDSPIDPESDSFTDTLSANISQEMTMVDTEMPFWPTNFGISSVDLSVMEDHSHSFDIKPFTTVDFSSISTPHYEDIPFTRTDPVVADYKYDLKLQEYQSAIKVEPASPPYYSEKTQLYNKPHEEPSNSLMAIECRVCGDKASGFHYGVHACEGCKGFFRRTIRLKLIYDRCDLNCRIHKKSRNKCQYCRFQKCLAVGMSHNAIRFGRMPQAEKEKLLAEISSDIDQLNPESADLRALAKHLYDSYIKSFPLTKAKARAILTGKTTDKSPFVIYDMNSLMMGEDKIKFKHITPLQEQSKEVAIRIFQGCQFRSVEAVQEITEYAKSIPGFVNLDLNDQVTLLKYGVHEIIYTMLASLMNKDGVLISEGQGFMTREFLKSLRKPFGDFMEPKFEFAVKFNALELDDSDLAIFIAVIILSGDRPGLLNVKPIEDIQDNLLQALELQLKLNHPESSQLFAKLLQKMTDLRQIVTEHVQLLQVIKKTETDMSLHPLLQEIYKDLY
Put plainly: Agonist activity at Gal4-fused human PPARgamma LBD transfected in HEK293T cells assessed as transcriptional activation incubated for 14 to 16 hrs by dual-Glo luciferase assay. The class given is cell-based.

In data set [4] the target is T4, Peroxisome proliferator-activated receptor delta (Homo sapiens) (UniProt Q03181).
T4 sequence (whole entry): T1 sequence (Q03181 whole entry)
Nature of the data set: Agonist activity at Gal4-fused human PPARdelta LBD transfected in HEK293T cells assessed as maximal relative activation incubated for 14 to 16 hrs by dual-Glo luciferase assay relative to L165,041. The class given is cell-based. The settings on record: time 14-16 hrs. The essentials:
as §1

The target of data set [5] is T5, Peroxisome proliferator-activated receptor alpha (Homo sapiens, UniProt Q07869).
T5 sequence (Q07869 whole entry): T2 sequence (whole entry)
Nature of the data set: Agonist activity at Gal4-fused human PPARalpha LBD transfected in HEK293T cells assessed as transcriptional activation incubated for 14 to 16 hrs by dual-Glo luciferase assay. The class given is cell-based. Put shortly:
as §1

For data set [6], the target named is T4, Peroxisome proliferator-activated receptor delta (Homo sapiens). Nature of the data set: Agonist activity at human Gal4-PPARdelta transfected in HEK293T cells assessed as increase in eGFP fluorescence at 300 nM incubated for 40 hrs by fluorescence microscopic analysis. The class given is cell-based. The essentials:
(§2)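 HEK293T cells transfected separately with UAS-mCherry-NLS plus Gal4-PPARα-LBD, or […]-GFP plus Gal4-PPARδ-LBD. Cells pooled 5 h later and reseeded with compound in 0.1% DMSO. cis form preirradiated 3 min at 365 nm, then held with 75 ms 370 nm pulses every 15 s. Microscope images taken at 40 h. Integrated density set against 1 μM reference agonist. Duplicates, two independent runs.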

Data set [7] concerns the target T2, Peroxisome proliferator-activated receptor alpha (Homo sapiens). Put plainly: Agonist activity at human Gal4-PPARalpha transfected in HEK293T cells assessed as increase in mCherry fluorescence at 10 nM incubated for 8 hrs followed by irradiation with 460 nm UV light for 3 mins by fluorescence based analysis. The class given is cell-based. The settings on record: filed as agonist. Put shortly:
(§3)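 Live HEK293T cells carrying UAS-mCherry-NLS plus Gal4-PPARα-LBD were treated with compound in 0.1% DMSO. mCherry read (ex 585, em 610 nm) hourly from 8 to 24 h and at 36 h. At 8 h, isomers switched by 3 min illumination at 365 or 460 nm. cis state held by Cell DISCO. Fold intensity against DMSO. n = 3.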

For data set [8] the target is unchanged. Nature of the data set: Agonist activity at human Gal4-PPARalpha transfected in HEK293T cells assessed as increase in mCherry fluorescence at 10 nM measured after 8 to 24 hrs by fluorescence microscopic analysis. The class given is cell-based. The settings on record: filed as agonist, time 8-24 hrs. Put shortly: as §3
Data set [9] shares this target. Nature of the data set: Agonist activity at human Gal4-PPARalpha transfected in HEK293T cells assessed as increase in mCherry fluorescence at 10 nM incubated for 40 hrs by fluorescence microscopic analysis. The class given is cell-based. The settings on record: filed as agonist. Put shortly:
as §2

Data set [10] in a line: Photostability of compound assessed as photochemical switch by measuring cis-isoform at 50 uM incubated for 8 hrs followed by irradiation with 365 nm UV light for 3 mins by HPLC analysis. The class given is physicochemical.
Data set [11] is described as follows: Microsomal stability in Sprague-Dawley rat liver microsomes assessed as half life at 10 uM measured up to 60 mins in presence of NADPH regenerating system by HPLC-UV analysis. The class given is ADME, Microsome. Put shortly: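 Compound at 10 μM final, preincubated 5 min at 37 °C in 0.1 M phosphate pH 7.4 with NADPH-regenerating system. Reaction started with Sprague-Dawley rat liver microsomes and stopped with cold methanol at 0, 15, 30 and 60 min. Remaining compound measured by HPLC-UV at 254/280 nm against external calibration. Controls run without NADPH and with heat-inactivated microsomes. Half-life from log-linear fit. Three independent runs.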

The target in data set [12] is T2, Peroxisome proliferator-activated receptor alpha (Homo sapiens). Nature of the data set: Agonist activity at human Gal4-PPARalpha transfected in HEK293T cells assessed as increase in mCherry fluorescence at 300 nM incubated for 40 hrs by fluorescence microscopic analysis. To be noted: filed as agonist. The class given is cell-based. Put shortly:
as §2

Active and inactive are the calls of the source. The calls are words filed in the database; no cut-off is given here.

The EC50 is the concentration at which the effect is half-maximal. The term half-life denotes how long it takes for the measured level to halve.

Take `Cc1ccc(/N=N/c2ccc(OCCc3ccc(OC(C)(C)C(=O)O)cc3)cc2)cc1`: the EC50 was 1420 nM in data set [1], over 10000 nM in [3] and 660 nM in [5]. Besides, in the data set on HEK-293T, the Activity result is “Non-Toxic”. Moreover, the max activation in data set [2] was found to be 24%; in data set [4], 33%.
As to `Cc1cc(/N=N/c2ccccc2)ccc1OCCc1ccc(OC(C)(C)C(=O)O)cc1`, in data set [6], the outcome was inactive. Further, the EC50 was 540 nM in data set [1] and 7 nM in data set [5]. The outcome in [7], in [8], in data set [9] and in [12] was Active. The Stability entry in data set [10] is reported as “Stable”. The max activation in data set [2] came out at 38%; in data set [4] (filed as agonist) it was 45%. The half-life at 10 µM in [11] came out at 1.72 h.

The values are drawn from ChEMBL document CHEMBL5032512, “A Photohormone for Light-Dependent Control of PPARα in Live Cells” (J Med Chem, 2021).
